Several values for one entry are separate records, joined by “and”; a condition that tells them apart may be missing. Identical values can stand only once. Values belong to the compound of their own block, whether it stands above or below them.
What was measured:
[1] = Plasma concentration at the end of the first infusion in dog cardiovascular assay; value is in between 2.75-2.93; type: ADME, Canis lupus familiaris; details: iv
[2] = Plasma concentration at the end of the first infusion in dog cardiovascular assay; value is in between 1.36-1.43; type: ADME, Canis lupus familiaris; details: iv
[3] = biological target: T1, Melanin-concentrating hormone receptor 1 (Homo sapiens, UniProt Q99705); assay: Inhibition of melanin concentrating hormone receptor 1 mediated [Ca2+] release in IMR-32 cells in Ca+2 release cell assay; type: functional, cell-based
[4] = Brain area under concentration curve after oral administration in diet-induced obese mouse at a dose of 10 mg/kg for 0-24 hr period, n=3; type: ADME, organism-based; design: time < 24 hr, dose 10 mg/kg, route oral; details: in vivo
Procedure, shortened: (§1)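 Diet-induced obese mice were given a single oral dose of 10 mg/kg. Plasma and brain were sampled over 24 h. […] Values are mean ± SEM, n = 3.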

[5] = biological target: T1, Melanin-concentrating hormone receptor 1; assay: Inhibitory concentration aganist melanin concentrating hormone receptor 1 expressed in IMR-32 cells using [125I]MCH; type: cell-based
[6] = Plasma area under concentration curve after oral administration in diet-induced obese mouse at a dose of 10 mg/kg for 0-24 hr period,n=3; type: ADME, organism-based; design: time < 24 hr, dose 10 mg/kg, route oral; procedure, shortened: as §1
[7] = Maximum concentration in diet-induced obese mouse brain at 10 mg/kg oral administration; n=3; type: ADME, organism-based; design: dose 10 mg/kg, route oral; procedure, shortened: as §1
[8] = biological target: Voltage-gated inwardly rectifying potassium channel KCNH2 (Homo sapiens, UniProt Q12809); assay: Inhibition of human potassium channel HERG
[9] = Peak plasma concentration after iv administration at a dose 2.5 mg/kg; type: ADME, organism-based, Canis lupus familiaris; design: dose 2.5 mg/kg, route intravenous; details: dog
Procedure, shortened: (§2)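 Male beagle dogs received a single intravenous bolus of 2.5 mg/kg. Plasma was sampled to derive half-life, Cmax, plasma clearance and AUC0-∞. Values are mean ± SEM.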

Mus musculus [10] = assay: Percent change in body weight after oral administration at a dose of 30 mg/kg b.i.d. as compare to vehicle (1% Tween-80 in water) observed for 13 days
Mus musculus [11] = assay: Percent change in body weight after oral administration at a dose of 10 mg/kg b.i.d. as compare to vehicle (1% Tween-80 in water) observed for 28 days
[12] = Bioavailability after oral administration; type: ADME, organism-based, Canis lupus familiaris; details: dog, in vivo, read-out: Activity
[13] = Half-life after oral administration; type: ADME, organism-based, Canis lupus familiaris; details: dog, in vivo
Mus musculus [14] = assay: Drug concentration in brain 1 hr after final dose of 10 mg/kg, administered orally; details: po
Mus musculus [15] = assay: Percent change in body weight after oral administration at a dose of 30 mg/kg b.i.d. as compare to vehicle (1% Tween-80 in water) observed for 28 days
[16] = Plasma area under curve after oafter iv administration at a dose 2.5 mg/kg; type: ADME, organism-based, Canis lupus familiaris; design: dose 2.5 mg/kg, route intravenous; details: dog, in vivo; procedure, shortened: as §2
[17] = Drug concentration in plasma 1 hr after final dose of 10 mg/kg administered orally; type: ADME, organism-based; design: dose 10 mg/kg, route oral; details: mouse, po, read-out: Activity
Procedure, shortened: (§3)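 Diet-induced obese mice were dosed orally at 10 or 30 mg/kg b.i.d. for 13 days. Body weight was expressed as % change from vehicle controls. Plasma (μg/mL) and brain (μg/g) drug levels were measured 1 h after the final dose. Values are mean ± SEM, n = 3.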

[18] = Drug concentration in brain 1 hr after final dose of 10 mg/kg, administered orally; type: ADME, organism-based; design: dose 10 mg/kg, route oral; details: mouse, po, read-out: Activity; procedure, shortened: as §3
[19] = Plasma concentration after intravenous infusion at a dose of 8 mg/kg/30 min; type: ADME, organism-based, Canis lupus familiaris; design: route intravenous; details: dog, read-out: Activity
Mus musculus [20] = assay: Percent change in body weight after oral administration at a dose of 10 mg/kg b.i.d. as compare to vehicle (1% Tween-80 in water) observed for 13 days
[21] = biological target: Adrenergic receptor alpha-1 (Homo sapiens) (UniProt P35348+P25100+P35368); assay: Non-selective inhibition against adrenergic-alpha-1 receptor at 10 uM; type: protein assay
[22] = Plasma concentration after intravenous infusion at a dose of 26 mg/kg/30 min; type: ADME, organism-based, Canis lupus familiaris; design: route intravenous; details: dog, read-out: Activity
[23] = Plasma clearance after iv administration at a dose 2.5 mg/kg; type: ADME, organism-based, Canis lupus familiaris; design: dose 2.5 mg/kg, route intravenous; details: dog, read-out: Clp (converted); procedure, shortened: as §2
[24] = Plasma concentration after intravenous infusion at a dose of 80 mg/kg measured after approximately 12 min; type: ADME, organism-based, Canis lupus familiaris; design: dose 80 mg/kg, route intravenous; details: dog, read-out: Activity
[25] = Half-life after iv administration at a dose 2.5 mg/kg; type: ADME, organism-based, Canis lupus familiaris; design: dose 2.5 mg/kg, route intravenous; details: dog, in vivo; procedure, shortened: as §2
[26] = Drug concentration in plasma 1 hr after final dose of 30 mg/kg administered orally; type: ADME, organism-based; design: dose 30 mg/kg, route oral; details: mouse, po, read-out: Activity; procedure, shortened: as §3
[27] = biological target: Dopamine receptor (Homo sapiens) (UniProt P14416+P35462+P21918+P21917+P21728); assay: Non-selective inhibition against dopamine receptor at 10 uM; type: protein assay
[28] = Concentration in diet-induced obese mouse brain 12 h after 10 mg/kg oral administration; type: ADME, organism-based; design: dose 10 mg/kg, route oral; details: read-out: C12h; procedure, shortened: as §1
[29] = Peak plasma concentration after oral administration; type: ADME, organism-based, Canis lupus familiaris; design: route oral; details: dog
[30] = Plasma area concentration under curve after peroral administration in lean mouse at a dose of 10 mg/kg; type: ADME, organism-based; design: dose 10 mg/kg, route oral; details: po
Procedure, shortened: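 Single oral dose of 10 mg/kg given to lean mice. Plasma exposure is expressed as AUC, and brain AUC was measured alongside it. Interanimal variability was below 25% for all values.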

[31] = Brain area under concentration curve after peroral administration in lean mouse at a dose of 10 mg/kg; type: ADME, organism-based; design: dose 10 mg/kg, route oral; details: in vivo, po
[32] = Plasma area under concentration curve after peroral administration in lean mouse at a dose of 10 mg/kg; type: ADME, organism-based; design: dose 10 mg/kg, route oral; details: po

T1 sequence (Q99705 whole entry): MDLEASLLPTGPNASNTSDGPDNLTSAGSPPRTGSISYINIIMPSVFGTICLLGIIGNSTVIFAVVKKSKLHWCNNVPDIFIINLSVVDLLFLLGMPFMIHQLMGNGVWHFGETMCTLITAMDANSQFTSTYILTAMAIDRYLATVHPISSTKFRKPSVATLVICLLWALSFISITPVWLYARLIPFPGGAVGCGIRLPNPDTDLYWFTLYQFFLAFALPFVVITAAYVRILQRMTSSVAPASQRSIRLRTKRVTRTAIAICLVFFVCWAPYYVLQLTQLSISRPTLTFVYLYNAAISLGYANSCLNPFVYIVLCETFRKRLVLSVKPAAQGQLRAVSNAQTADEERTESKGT
Sequence of Voltage-gated inwardly rectifying potassium channel KCNH2 (Q12809 whole entry): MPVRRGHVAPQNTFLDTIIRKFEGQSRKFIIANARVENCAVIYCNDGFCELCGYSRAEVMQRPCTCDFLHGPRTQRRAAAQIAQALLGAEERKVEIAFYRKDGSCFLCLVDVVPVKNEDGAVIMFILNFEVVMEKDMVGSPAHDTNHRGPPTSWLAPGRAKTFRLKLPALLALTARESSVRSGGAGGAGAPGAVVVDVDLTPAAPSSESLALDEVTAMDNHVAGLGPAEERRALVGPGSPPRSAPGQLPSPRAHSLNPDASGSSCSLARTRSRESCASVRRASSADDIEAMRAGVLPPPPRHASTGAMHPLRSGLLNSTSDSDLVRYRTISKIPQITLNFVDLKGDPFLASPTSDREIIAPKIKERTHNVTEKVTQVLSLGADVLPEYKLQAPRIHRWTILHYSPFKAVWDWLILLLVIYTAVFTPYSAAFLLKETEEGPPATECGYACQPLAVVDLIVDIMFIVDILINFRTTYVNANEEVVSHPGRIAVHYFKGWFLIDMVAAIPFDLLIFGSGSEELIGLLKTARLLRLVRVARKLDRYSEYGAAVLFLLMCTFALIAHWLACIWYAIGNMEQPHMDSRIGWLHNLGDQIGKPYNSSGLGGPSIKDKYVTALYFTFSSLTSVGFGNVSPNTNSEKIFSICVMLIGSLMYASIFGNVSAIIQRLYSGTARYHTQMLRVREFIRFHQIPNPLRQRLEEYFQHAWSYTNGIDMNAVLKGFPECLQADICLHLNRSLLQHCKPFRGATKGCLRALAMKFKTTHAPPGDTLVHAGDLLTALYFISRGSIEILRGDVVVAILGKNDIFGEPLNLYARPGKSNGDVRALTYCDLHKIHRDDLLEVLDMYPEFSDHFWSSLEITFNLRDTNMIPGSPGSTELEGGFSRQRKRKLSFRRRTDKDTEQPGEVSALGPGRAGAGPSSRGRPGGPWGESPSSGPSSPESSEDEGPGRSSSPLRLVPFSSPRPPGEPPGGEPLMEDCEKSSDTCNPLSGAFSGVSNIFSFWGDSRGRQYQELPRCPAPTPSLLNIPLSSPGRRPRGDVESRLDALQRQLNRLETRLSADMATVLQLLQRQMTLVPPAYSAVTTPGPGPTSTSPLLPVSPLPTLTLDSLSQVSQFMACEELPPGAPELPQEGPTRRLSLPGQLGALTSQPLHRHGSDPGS

SMILES: O=c1cc(NC2CCN(Cc3ccc4ocnc4c3)CC2)c2cc(Cl)ccc2o1
AUC [4]: 0 µg·h/g
IC50 [5]: 3 nM
IC50 [3]: 163 nM

SMILES: O=c1cc(NC2CCN(Cc3ccc4sccc4c3)CC2)c2cc(Cl)ccc2o1
IC50 [5]: 6 nM
IC50 [3]: 189 nM

SMILES: O=c1cc(NC2CCN(C/C=C/c3ccccc3)CC2)c2cc(Cl)ccc2o1
AUC [30]: 1920 ng·h/mL
AUC [31]: 2.6 µg·h/g
IC50 [5]: 9 nM
IC50 [3]: 211 nM

SMILES: O=c1cc(NC2CCN(C/C=C/c3ccccc3)CC2)c2ccccc2o1
IC50 [5]: 191 nM
IC50 [3]: 1040 nM

SMILES: CC(C)(C)c1ccc(CN2CCC(/N=c3\cc(O)oc4ccc(Cl)cc34)CC2)cc1
IC50 [3]: > 10000 nM

SMILES: O=c1cc(NC2CCN(Cc3ccc4c(c3)OC(F)(F)O4)CC2)c2cc(Cl)ccc2o1
IC50 [5]: 19 nM
IC50 [3]: 581 nM

SMILES: O=c1cc(NC2CCN(Cc3ccc4ncoc4c3)CC2)c2cc(Cl)ccc2o1
IC50 [5]: 75 nM
IC50 [3]: 461 nM

More lines, main results first:

IC50 [3]: 11 nM
SMILES: COc1ccc2oc(O)c/c(=N\C3CCN(Cc4ccc5c(c4)OCO5)CC3)c2c1
Activity [1]: 2.84 µg/mL
Activity [2]: 2.84 µg/mL

AUC [4]: 0.449 µg·h/g
AUC at 24 h [6]: 621 ng·h/mL
Cmax [7]: 294 ng/g
IC50 [5]: 27 nM
IC50 [3]: 41 nM
SMILES: O=c1cc(NC2CCN(Cc3ccc4c(c3)CCO4)CC2)c2cc(Cl)ccc2o1

IC50 [5]: 24 nM
IC50 [3]: 28 nM
SMILES: O=c1cc(NC2CCN(Cc3ccc4cc[nH]c4c3)CC2)c2cc(Cl)ccc2o1

Cmax [9]: 1600 ng/mL
bioavailability [12]: 48%
half-life [13]: 4.4 h
AUC at 24 h [6]: 6350 ng·h/mL
concentration at 1 h (Mus musculus [14]): 6460 ng/g
AUC [16]: 2660 ng·h/mL
concentration at 1 h [17]: 2000 ng/mL
concentration at 1 h [18]: 2210 ng/g
concentration at 0.5 h [19]: 3330 ng/mL
inhibition [21]: 75% and 69%
concentration at 0.5 h [22]: 11800 ng/mL
clearance [23]: 15.8 mL/min/kg
concentration at 0.2 h [24]: 19900 ng/mL
Cmax [7]: 454 ng/g
half-life [25]: 3.9 h
IC50 [5]: 2 nM
concentration at 1 h [26]: 6010 ng/mL
inhibition [27]: 60%
concentration at 12 h [28]: 175 ng/g
IC50 [3]: 28 nM
Cmax [29]: 200 ng/mL
SMILES: O=c1cc(NC2CCN(Cc3ccc4c(c3)OCO4)CC2)c2cc(Cl)ccc2o1
IC50 [8]: 2250 nM
% change (Mus musculus [10]): -18.2%
% change (Mus musculus [11]): -16%
% change (Mus musculus [15]): -31%
% change (Mus musculus [20]): -6.9%

AUC [4]: 1.18 µg·h/g
AUC at 24 h [6]: 2870 ng·h/mL
Cmax [7]: 182 ng/g
IC50 [5]: 7 nM
concentration at 12 h [28]: 18 ng/g
IC50 [3]: 63 nM
SMILES: O=c1cc(NC2CCN(Cc3ccc4[nH]ccc4c3)CC2)c2cc(Cl)ccc2o1

IC50 [5]: 21 nM
IC50 [3]: 92 nM
SMILES: O=c1cc(NC2CCN(Cc3ccc4ccccc4c3)CC2)c2cc(Cl)ccc2o1

AUC [32]: 980 ng·h/mL
AUC [31]: 0.43 µg·h/g
IC50 [5]: 4 nM
IC50 [3]: 44 nM
SMILES: COc1ccc2oc(O)c/c(=N\C3CCN(C/C=C/c4ccccc4)CC3)c2c1

IC50 [5]: 60 nM
IC50 [3]: 162 nM
SMILES: Cn1ccc2ccc(CN3CCC(/N=c4\cc(O)oc5ccc(Cl)cc45)CC3)cc21

From ChEMBL document CHEMBL1141081, “Discovery and characterization of aminopiperidinecoumarin melanin concentrating hormone receptor 1 antagonists” (J Med Chem, 2005)
